Assay results as given in ChEMBL document CHEMBL5724801, “EUbOPEN Chemogenomics Library - Multiplex” (2024).
“And” between values parts separate entries of the source, which are not always exact repeats. Equal entries are not always repeated.

System: U2OS
Assay: Multiplex assay against U2OS
Type: toxicity, cell-based
Conditions: human
Method in brief: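 Compound was added to live cells that had been stained at seeding with Hoechst33342, BioTracker Green Microtubule Cytoskeleton Dye, MitoTracker Red and Annexin V Alexa Fluor 680, and imaging followed on a CQ1 microscope at 37°C and 5% CO2. CellPathfinder machine-learning gating divided cells into Hoechst high-intensity objects or normal cells, normal cells into healthy, pyknosed or fragmented nuclei, and pyknosed cells into mitotic or apoptotic. Tubulin, mitochondrial-mass and membrane-permeability phenotypes are per cents of healthy-nucleus cells.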

[1] = 12 h, 1 µM, compound concentration 1 uM
[2] = 12 h, 10 µM, compound concentration 10 uM
[3] = 24 h, 1 µM, compound concentration 1 uM
[4] = 24 h, 10 µM, compound concentration 10 uM
[5] = 48 h, 1 µM, compound concentration 1 uM
[6] = 48 h, 10 µM, compound concentration 10 uM

NCCc1cn(S(=O)(=O)c2c(Cl)nc3sccn23)c2ccccc12.O=C(O)C(=O)O
Population Apoptotic (%) [1]: 66% and 81%
Population Fragmented Nuclei (%) [1]: 30% and 17%
Population Healthy Nuclei (%) [1]: 58% and 72%
Population Hoechst High Intensity Objects (%) [1]: 1%
Population Membrane Permeable-Phenotype (%) [1]: 9% and 4%
Population Mitochondria Different-Phenotype (%) [1]: 6% and 8%
Population Mitotic Cells (%) [1]: 33% and 18%
Population Normal (%) [1]: 98%
Population Pyknosed Nuclei (%) [1]: 10% and 9%
Population Tubulin-Different-Phenotype (%) [1]: 6%
Total Cell Count [1]: 280 and 116
Population Apoptotic (%) [2]: 71% and 82%
Population Fragmented Nuclei (%) [2]: 26% and 20%
Population Healthy Nuclei (%) [2]: 42% and 53%
Population Hoechst High Intensity Objects (%) [2]: 5% and 4%
Population Membrane Permeable-Phenotype (%) [2]: 42% and 30%
Population Mitochondria Different-Phenotype (%) [2]: 60% and 71%
Population Mitotic Cells (%) [2]: 28% and 17%
Population Normal (%) [2]: 94% and 95%
Population Pyknosed Nuclei (%) [2]: 30% and 26%
Population Tubulin-Different-Phenotype (%) [2]: 59% and 50%
Total Cell Count [2]: 221 and 115
Population Apoptotic (%) [3]: 69% and 78%
Population Fragmented Nuclei (%) [3]: 25% and 20%
Population Healthy Nuclei (%) [3]: 66% and 70%
Population Hoechst High Intensity Objects (%) [3]: 1%
Population Membrane Permeable-Phenotype (%) [3]: 6% and 9%
Population Mitochondria Different-Phenotype (%) [3]: 5% and 7%
Population Mitotic Cells (%) [3]: 30% and 21%
Population Normal (%) [3]: 98%
Population Pyknosed Nuclei (%) [3]: 8% and 9%
Population Tubulin-Different-Phenotype (%) [3]: 3% and 7%
Total Cell Count [3]: 326 and 151
Population Apoptotic (%) [4]: 83% and 86%
Population Fragmented Nuclei (%) [4]: 29% and 20%
Population Healthy Nuclei (%) [4]: 38% and 46%
Population Hoechst High Intensity Objects (%) [4]: 6% and 3%
Population Membrane Permeable-Phenotype (%) [4]: 26%
Population Mitochondria Different-Phenotype (%) [4]: 63% and 67%
Population Mitotic Cells (%) [4]: 16% and 13%
Population Normal (%) [4]: 93% and 96%
Population Pyknosed Nuclei (%) [4]: 31% and 33%
Population Tubulin-Different-Phenotype (%) [4]: 26% and 38%
Total Cell Count [4]: 240 and 116
Population Apoptotic (%) [5]: 81% and 85%
Population Fragmented Nuclei (%) [5]: 21%
Population Healthy Nuclei (%) [5]: 70% and 66%
Population Hoechst High Intensity Objects (%) [5]: 1% and 6%
Population Membrane Permeable-Phenotype (%) [5]: 5% and 10%
Population Mitochondria Different-Phenotype (%) [5]: 4% and 7%
Population Mitotic Cells (%) [5]: 18% and 14%
Population Normal (%) [5]: 98% and 93%
Population Pyknosed Nuclei (%) [5]: 8% and 12%
Population Tubulin-Different-Phenotype (%) [5]: 2% and 7%
Total Cell Count [5]: 454 and 182
Population Apoptotic (%) [6]: 92%
Population Fragmented Nuclei (%) [6]: 37% and 29%
Population Healthy Nuclei (%) [6]: 27% and 34%
Population Hoechst High Intensity Objects (%) [6]: 7%
Population Membrane Permeable-Phenotype (%) [6]: 25% and 42%
Population Mitochondria Different-Phenotype (%) [6]: 56% and 65%
Population Mitotic Cells (%) [6]: 7%
Population Normal (%) [6]: 92%
Population Pyknosed Nuclei (%) [6]: 35%
Population Tubulin-Different-Phenotype (%) [6]: 25% and 42%
Total Cell Count [6]: 241 and 127
